Results: publication PMC3983348 (Journal of Medicinal Chemistry, 2014)
Like-named read-outs stand apart in the source and are kept apart here.

Columns and labels:
renal, SN12C [1] = settings: read-out: cytotoxicity GI50, renal, SN12C; five-dose assay; cited from earlier work
lung, HOP-62 [2] = settings: read-out: cytotoxicity GI50, lung, HOP-62; five-dose assay; cited from earlier work
prostate, DU-145 [3] = settings: read-out: cytotoxicity GI50, prostate, DU-145; five-dose assay; cited from earlier work
melanoma, UACC-62 [4] = settings: read-out: cytotoxicity GI50, melanoma, UACC-62; five-dose assay; cited from earlier work
ovarian, OVCAR-3 [5] = settings: read-out: cytotoxicity GI50, ovarian, OVCAR-3; five-dose assay; cited from earlier work
[6] = tested on: panel of 60 different human cancer cell lines; settings: mean graph midpoint, five-dose assay; cited from earlier work
recombinant Top1 [7] = biological target: T1, recombinant Top1 (Homo sapiens, UniProt P11387); set-up: key to the marks not given beside the values; settings: score based on the activity of 1 μM camptothecin; cited from earlier work
T1 sequence (P11387 1-765): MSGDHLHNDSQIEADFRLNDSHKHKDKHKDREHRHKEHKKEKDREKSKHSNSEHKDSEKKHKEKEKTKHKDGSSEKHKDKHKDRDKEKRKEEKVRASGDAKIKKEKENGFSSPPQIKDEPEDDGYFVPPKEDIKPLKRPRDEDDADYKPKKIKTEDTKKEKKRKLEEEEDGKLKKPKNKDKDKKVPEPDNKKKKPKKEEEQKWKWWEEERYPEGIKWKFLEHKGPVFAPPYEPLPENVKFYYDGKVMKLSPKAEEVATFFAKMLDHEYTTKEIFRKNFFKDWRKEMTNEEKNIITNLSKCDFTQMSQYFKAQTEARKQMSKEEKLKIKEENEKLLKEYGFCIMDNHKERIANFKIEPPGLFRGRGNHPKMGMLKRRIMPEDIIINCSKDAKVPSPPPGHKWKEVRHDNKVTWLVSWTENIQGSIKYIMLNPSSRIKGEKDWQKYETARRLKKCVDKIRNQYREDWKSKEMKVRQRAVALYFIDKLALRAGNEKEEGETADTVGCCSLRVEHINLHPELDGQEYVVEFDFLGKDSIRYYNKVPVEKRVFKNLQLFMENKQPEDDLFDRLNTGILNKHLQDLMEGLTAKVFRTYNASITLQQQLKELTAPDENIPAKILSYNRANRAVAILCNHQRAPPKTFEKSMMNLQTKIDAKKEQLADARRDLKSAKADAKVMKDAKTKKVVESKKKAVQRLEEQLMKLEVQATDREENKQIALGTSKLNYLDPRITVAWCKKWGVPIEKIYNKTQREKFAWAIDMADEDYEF

CNS, SF-539 = settings: read-out: cytotoxicity GI50, CNS, SF-539; five-dose assay; cited from earlier work
colon, HCT-116 [8] = settings: read-out: cytotoxicity GI50, colon, HCT-116; five-dose assay; cited from earlier work
colon, HCT-116 [9] = assay: NCI-60 five-dose assay, HCT-116; format: cell-based; settings: Homo sapiens, HCT-116, read-out: cytotoxicity GI50, colon, HCT-116
How it was run: (§1)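 Run in the National Cancer Institute's NCI-60 human cancer cell panel. Test compounds were first screened in a one-dose assay at 10–5 M, reading growth percent relative to vehicle-treated control.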

recombinant Top1 [10] = biological target: T1, recombinant Top1; assay: Top1-mediated DNA cleavage assay; format: biochemical; settings: compound-induced DNA cleavage, score based on the activity of 1 μM camptothecin
∼60 cancer cell lines = assay: NCI-60 one-dose assay; format: cell-based; settings: Homo sapiens, read-out: mean growth, %, 10 μM compound, one-dose assay, relative to vehicle-treated control
How it was run: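 Single-dose screen at 10–5 M across the ~60 human cancer cell lines of the NCI-60 panel. Growth percent of treated cells was expressed relative to vehicle-treated controls and averaged over the panel.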

[11] = tested on: panel of 60 different human cancer cell lines; assay: NCI-60 five-dose assay, mean graph midpoint; format: cell-based; settings: mean graph midpoint of growth inhibition, five-dose assay 10^–8 to 10^–4 M
renal, SN12C [12] = assay: NCI-60 five-dose assay, SN12C; format: cell-based; settings: Homo sapiens, read-out: cytotoxicity GI50, renal, SN12C
How it was run: as §1

breast, MCF7 [13] = assay: NCI-60 five-dose assay, MCF7; format: cell-based; settings: Homo sapiens, MCF7, read-out: cytotoxicity GI50, breast, MCF7
How it was run: as §1

ovarian, OVCAR-3 [14] = assay: NCI-60 five-dose assay, OVCAR-3; format: cell-based; settings: Homo sapiens, OVCAR-3, read-out: cytotoxicity GI50, ovarian, OVCAR-3
How it was run: as §1

lung, HOP-62 [15] = assay: NCI-60 five-dose assay, HOP-62; format: cell-based; settings: Homo sapiens, HOP-62, read-out: cytotoxicity GI50, lung, HOP-62
How it was run: as §1

prostate, DU-145 [16] = assay: NCI-60 five-dose assay, DU-145; format: cell-based; settings: Homo sapiens, DU-145, read-out: cytotoxicity GI50, prostate, DU-145
How it was run: as §1

melanoma, UACC-62 [17] = assay: NCI-60 five-dose assay, UACC-62; format: cell-based; settings: Homo sapiens, UACC-62, read-out: cytotoxicity GI50, melanoma, UACC-62
How it was run: as §1

breast, MCF7 [18] = settings: read-out: cytotoxicity GI50, breast, MCF7; five-dose assay; cited from earlier work

Compound	GI50 (renal, SN12C [1])	GI50 (lung, HOP-62 [2])	GI50 (prostate, DU-145 [3])	GI50 (melanoma, UACC-62 [4])	GI50 (ovarian, OVCAR-3 [5])	MGM [6]	Top1 cleavage (recombinant Top1 [7])	GI50 (CNS, SF-539)	GI50 (colon, HCT-116 [8])	GI50 (colon, HCT-116 [9])	Top1 cleavage (recombinant Top1 [10])	activity at 10 µM (∼60 cancer cell lines)	MGM [11]	GI50 (renal, SN12C [12])	GI50 (breast, MCF7 [13])	GI50 (ovarian, OVCAR-3 [14])	GI50 (lung, HOP-62 [15])	GI50 (prostate, DU-145 [16])	GI50 (melanoma, UACC-62 [17])	GI50 (breast, MCF7 [18])
COc1cc2c3c(n(CCCn4ccnc4)c(=O)c2cc1OC)-c1cc2c(cc1C3=O)OCO2 [Compound 5, 6-(3-(1H-Imidazol-1-yl)propyl)-2,3-dimethoxy-5,6-dihydro-8,9-methylendioxy-5,12-dioxoindeno[1,2-c]isoquinoline]	< 10 nM	< 10 nM	< 10 nM	< 10 nM	85 nM	0.079 ± 0.023 µM	++++	37 nM	< 10 nM											
O=C1c2ccccc2-c2c1c1ccc([N+](=O)[O-])cc1c(=O)n2C[C@H](O)[C@@H](O)[C@@H](O)[C@H](O)CO [Compound 69, (2′S,3′R,4′S,5′R)-5,6-Dihydro-6-(2′,3′,4′,5′,6′-pentahydroxyhexyl)-3-nitro-5,11-dioxo-11H-indeno[1,2-c]isoquinoline]										3390 nM	++++	51.5 to 73.2%	7.94 µM							
CC[C@@]1(O)C(=O)OCc2c1cc1n(c2=O)Cc2cc3ccccc3nc2-1 [Compound 1, camptothecin, reference compound]										30 nM				20 nM	10 nM	220 nM	10 nM	10 nM	10 nM	
COc1cc2c3c(n(CCCN4CCOCC4)c(=O)c2cc1OC)-c1cc2c(cc1C3=O)OCO2 [Compound 4, 2,3-Dimethoxy-6-(3-morpholinopropyl)-5,6-dihydro-8,9-methylenedioxy-5,12-dioxoindeno[1,2-c]isoquinoline]	813 nM	1780 nM	155 nM	30 nM	74100 nM	4.64 ± 1.25 µM	++++	40 nM	1150 nM											370 nM
